According to ChEMBL document CHEMBL1933026, “Synthesis and biological evaluation of molecular probes based on the 9-methylstreptimidone derivative DTCM-glutarimide” (Bioorg Med Chem Lett, 2012):
≈ marks a conversion by molar mass, not a printed value. Calls of active or inactive are those of the source. The rule behind the calls is not given here.

What was measured:
[1] = (§1) Cytotoxicity against LPS-induced mouse RAW264.7 cells treated 2 hrs before LPS challenge measured after 20 hrs by MTT assay; assay type: cell-based; details: mouse, LPS-induced RAW264.7 cells; read-out: ED50
Method in brief: (§2)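 RAW264.7 cells seeded at 1 × 10⁵ cells/ml and treated the next day with compound for 2 h, followed by LPS for 20 h. MTT solution then added and cells held 4 h at 37 °C in 5% CO₂. Viability read as absorbance at 570 nm.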

[2] = system: RAW264.7; assay: Antiinflammatory activity in mouse RAW264.7 cells assessed as inhibition of LPS-induced NO production treated for 2 hrs before LPS challenge measured after 20 hrs by Griess method; assay type: functional, cell-based
Method in brief: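 RAW264.7 macrophages grown in DMEM with 10% FBS, seeded at 1 × 10⁵ cells/ml and used next day. Pretreated with compound 2 h, then stimulated with LPS […] for 20 h. Nitrite in the medium read with Griess reagent.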

[3] = system: RAW264.7; assay: Inhibition of LPS-induced NF-kappaB activation in mouse RAW264.7 cells at 3 ug/ml treated 2 hrs before LPS challenge measured after 30 mins by electrophoretic mobility shift assay; assay type: cell-based
Method in brief: (§3)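 RAW264.7 cells pretreated 2 h, then stimulated with LPS for 30 min. Nuclear extracts prepared by the Andrews–Faller method. 5 µg protein incubated 20 min at RT with poly(dI-dC) and a ³²P-labelled NF-κB oligonucleotide in Tris-HCl pH 7.0 buffer with NaCl, EDTA, DTT, glycerol and NP-40. Complexes resolved on a 4% native polyacrylamide gel in TBE.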

[4] = system: RAW264.7; assay: as §1; assay type: cell-based; details: Mus musculus, RAW264.7; method in brief: as §2
[5] = system: RAW264.7; assay: Antiinflammatory activity in mouse RAW264.7 cells assessed as inhibition of LPS-induced iNOS expression at 1 to 10 ug/ml treated 2 hrs before LPS challenge measured after 24 hrs by Western blotting; assay type: functional, cell-based
Method in brief: (§4)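 RAW264.7 cells in DMEM with 10% FBS. Incubated with or without compound for 2 h, then stimulated with LPS 1 µg/ml for 24 h. Total cell lysates analysed for iNOS protein by Western blotting.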

[6] = system: RAW264.7; assay: Inhibition of LPS-induced NF-kappaB activation in mouse RAW264.7 cells at 10 ug/ml treated 2 hrs before LPS challenge measured after 30 mins by electrophoretic mobility shift assay; assay type: cell-based; method in brief: as §3
[7] = system: RAW264.7; assay: Antiinflammatory activity in mouse RAW264.7 cells assessed as inhibition of LPS-induced iNOS expression at 0.3 to 3 ug/ml treated 2 hrs before LPS challenge measured after 24 hrs by Western blotting; assay type: functional, cell-based; method in brief: as §4

IC50 [2] [µg/mL]	SMILES	CC50 at 20 h [1] [µg/mL]	inhibition [3]	IC50 [4] [µg/mL]	inhibition [5]	inhibition [6]	inhibition [7]
> 30	O=C(CCCC[C@@H]1SC[C@@H]2NC(=O)N[C@@H]21)NCCSC(=O)CC1CC(=O)NC(=O)C1	> 30					
4.5 (≈ 8.73 µM)	[N-]=[N+]=Nc1ccc(C(=O)NCCCCCCCCCCCCSC(=O)CC2CC(=O)NC(=O)C2)cc1	> 30	inactive	> 30	Active	inactive	
5 (≈ 8.38 µM)	O=C(CCCC[C@@H]1SC[C@@H]2NC(=O)N[C@@H]21)NCCCCCCCCCCCCSC(=O)CC1CC(=O)NC(=O)C1	> 30	inactive	> 30	Active	inactive	
	CCCCCCCCCCCCSC(=O)CC1CC(=O)NC(=O)C1		inactive			inactive	Active
> 30	O=C(CCCC[C@@H]1SC[C@@H]2NC(=O)N[C@@H]21)NCCCCCCCCCCCCNC(=O)CC1CC(=O)NC(=O)C1	> 30					
